Several values for one entry are separate records, joined by “and”; a condition that tells them apart may be missing. Equal values may be shown once. Entries after “also recorded” stand apart in the source; their conditions may differ. Some results are limits rather than exact numbers.

For assay [1], the target named is T1, PvENT1 (Plasmodium vivax, UniProt A5K8B0).
T1 sequence (A5K8B0 1-416): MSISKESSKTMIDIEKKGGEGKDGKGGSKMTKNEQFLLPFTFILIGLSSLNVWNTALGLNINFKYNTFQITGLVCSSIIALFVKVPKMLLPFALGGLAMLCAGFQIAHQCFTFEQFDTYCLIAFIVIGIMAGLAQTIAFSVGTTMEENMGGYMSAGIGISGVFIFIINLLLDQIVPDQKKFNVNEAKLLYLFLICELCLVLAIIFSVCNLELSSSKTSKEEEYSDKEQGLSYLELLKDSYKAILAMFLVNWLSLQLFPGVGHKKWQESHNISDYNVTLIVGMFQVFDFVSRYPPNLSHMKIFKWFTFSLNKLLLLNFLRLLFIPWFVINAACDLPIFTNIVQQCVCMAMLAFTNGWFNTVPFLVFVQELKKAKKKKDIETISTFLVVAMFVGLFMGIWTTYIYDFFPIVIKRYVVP
The experiment in a line: Inhibition of [3H]uridine uptake into PvENT1-expressing yeast. In kind it is cell-based. Particulars: for fold lower IC50 of PvENT1 than PfENT1: PvENT1 vs PfENT1.

Assay [2] concerns the target T1, PvENT1. The experiment in a line: Inhibition of [3H]adenosine uptake into PvENT1-expressing yeast. The format is cell-based.
Assay [3] deals with PvENT1-expressing purine auxotrophic yeast. The experiment in a line: Growth of PvENT1-expressing purine auxotrophic yeast with a sole purine source. In kind it is cell-based. Particulars: Saccharomyces cerevisiae, read-out: growth EC50. Put shortly: (§1)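 Yeast strain was MATa his3Δ1 leu2Δ0 met15Δ0 ura3Δ0 fui1Δ::KanMX4 ade2Δ::hphNT1 carrying pCM189 (empty or PvENT1). Cells grown to mid-log in SDM-adenine were washed three times in water, diluted to 4 × 10^6 cells/mL, and added 1:1 to adenine or adenosine serially diluted in 2× purine-free SDM.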

In assay [4] the test system is empty vector (EV) purine auxotrophic yeast. The experiment in a line: Growth of empty vector. The format is cell-based, Saccharomyces cerevisiae. The gist of the method: as §1
Another assay has as its system PfENT1. Particulars: read-out: PfENT1 IC50; ref Riegelhaupt et al., 2010a; cited from earlier work.
For the next assay, the system named is hENT1. Particulars: ref Griffiths et al., 1997, Baldwin et al., 2004, cited from earlier work.
The mark [5] stands for this setting: IC50 for inhibition of [^3H]Adenosine by indicated pyrimidine, 50 nM [3H]adenosine, 15 min, PvENT1-expressing yeast, mean ± SD.
Setting [6] is: [^3H]Adenosine uptake inhibition IC50, hENT1 inhibitors and toxic purine analogs, 50 nM [3H]adenosine, concentrations up to 20 mM, mean ± SD, n = 3.
Where [7] appears, read: IC50 for inhibition of [^3H]Uridine by indicated purine, 250 nM [3H]uridine, 15 min, PvENT1-expressing yeast, mean ± SD.
Where [8] appears, read: IC50 for inhibition of [^3H]substrate uptake by the indicated purine, WT, Table 4, WT PvENT1, radiolabel [3H]adenosine (#).
Setting [9] is: hENT1 inhibitors and toxic purine analogs, 50 nM [3H]adenosine, concentrations up to 20 mM, mean ± SD, n = 3.
[10] abbreviates: read-out: [^3H]Adenosine uptake inhibition IC50, hENT1 inhibitors and toxic purine analogs, 50 nM [3H]adenosine, concentrations up to 20 mM, mean ± SD, n = 3.

As a reminder, the IC50 is the concentration at which inhibition is half-maximal. For the molecule `Nc1nc2c(ncn2[C@H]2C[C@H](O)[C@@H](CO)O2)c(=O)[nH]1` [2-deoxyguanosine], the IC50 on PvENT1 [1] (read-out: IC50 for inhibition of [^3H]Uridine by indicated purine, 250 nM [3H]uridine, 15 min, PvENT1-expressing yeast, mean ± SD) was determined as 20.5 ± 4.8 µM.
In the case of `O=c1[nH]c(=O)n([C@@H]2O[C@H](CO)[C@@H](O)[C@H]2O)cc1F` [5-Fluorouridine (5-FUrd), 5-Fluorouridine], the IC50 against PvENT1 [2] (setting [5]) stood at 1770 ± 302 µM; on PvENT1 [2] (IC50 for inhibition of [^3H]adenosine uptake, 50 nM [3H]adenosine), 1700 µM.
As to `Sc1ncnc2nc[nH]c12` [6-mercaptopurine], at PvENT1 [2] (setting [6]), the IC50 is 160 µM and 158 µM.
As usually defined, the EC50 is the concentration needed to bring the measured effect to its halfway point. On PvENT1 [1] (setting [7]), `Nc1ncnc2[nH]cnc12` [Adenine] returned an IC50 of 1430 ± 736 µM. Besides, the “IC50 of nucleobase relative to the corresponding nucleoside” value against PvENT1 [1] (PvENT1-expressing yeast) is given as “one order of magnitude higher”. For the same molecule, the EC50 worked out at 27 ± 2 µM in assay [3] and 39 ± 2 µM in assay [4] (Saccharomyces cerevisiae, read-out: growth EC50).
With `Nc1ncnc2c1ncn2[C@@H]1O[C@H](CO)[C@@H](O)[C@H]1O` [Adenosine], the IC50 in the assay with PfENT1 was approximately 650 µM; against PvENT1 [1] (setting [7]) it was 142 ± 34 µM; against PvENT1 [1] (IC50 for inhibition of [^3H]substrate uptake by the indicated purine, WT, Table 4, WT PvENT1, radiolabel [3H]uridine), 167 ± 52 µM. The “fold lower IC50 of PvENT1 than PfENT1” value at PvENT1 [1] is on record as 4–5 fold. Besides, in assay [3], the EC50 amounted to 394 ± 85 µM. Besides, the “growth EC50” value in assay [4] (EV yeast, liquid media, sole purine source) is recorded as “failed to grow”.
For the molecule `Nc1cc[nH]c(=O)n1` [Cytosine], inhibition against PvENT1 [2] (setting [5]) was half-maximal at 6140 ± 1030 µM (IC50). In addition, the “effect on radiolabel uptake into PvENT1-expressing yeast (in words)” value on PvENT1 [2] ([3H]adenosine uptake for pyrimidines) was “slight inhibition”.
Turning to `OCCN(CCO)c1nc(N2CCCCC2)c2nc(N(CCO)CCO)nc(N3CCCCC3)c2n1` [Dipyridamole, dipyridamole], the “PvENT1 IC50 relative to hENT1” value at PvENT1 [2] (PvENT1 vs human ENT1) came to 1000 fold. In addition, the IC50 on PvENT1 [2] (setting [6]) is ~40 µM and 40 µM. The “concentration range inhibiting hENT1” value in the assay with hENT1 was 5 to 20 nM.
In the case of `Nc1nc2nc[nH]c2c(=O)[nH]1` [Guanine], the IC50 on PvENT1 [1] (setting [7]) was determined as 6340 ± 2950 µM.
Same read-out and setting: then `Nc1nc2c(ncn2[C@@H]2O[C@H](CO)[C@@H](O)[C@H]2O)c(=O)[nH]1` [Guanosine], with 14.9 ± 1.4 µM.
Regarding `O=c1[nH]cnc2nc[nH]c12` [Hypoxanthine], the IC50 is approximately 480 µM with PfENT1, 99 ± 30 µM at PvENT1 [1] (setting [7]) and 141 ± 24 µM against PvENT1 [2] (setting [8]). Further, the “fold lower IC50 of PvENT1 than PfENT1” value at PvENT1 [1] is recorded as 4–5 fold.
For `OC[C@H]1O[C@@H](n2cnc3c(O)ncnc32)[C@H](O)[C@@H]1O` [Inosine], the IC50 stood at 3.8 ± 1.4 µM at PvENT1 [1] (setting [7]) and 5 ± 4 µM on PvENT1 [2] (setting [8]).
For `O=[N+]([O-])c1ccc(CSc2ncnc3c2ncn3C2OC(CO)C(O)C2O)cc1` (stereo not drawn) [NBMPR, 4-nitrobenzylthioinosine], the “[^3H]Adenosine uptake inhibition IC50” value at PvENT1 [2] (setting [9]) is recorded as “did not inhibit; also recorded: not sensitive”; at PvENT1 [2] (hENT1 inhibitors and toxic purine analogs, 50 nM [3H]adenosine, concentrations up to 20 mM, mean ± SD, n = 3, listed as 4-nitrobenzylthioinosine (NBMPR)), “no effect”. For the same molecule, the IC50 on PvENT1 [2] (setting [10]) was more than 20000 µM. Moreover, in the assay on hENT1 (in words), the “concentrations inhibiting hENT1” value is reported as “sub-nanomolar”.
Turning to `Cc1cn([C@H]2C[C@H](O)[C@@H](CO)O2)c(=O)[nH]c1=O` [Thymidine], the IC50 on PvENT1 [2] (setting [5]) worked out at 183 ± 53 µM.
As for `Cc1c[nH]c(=O)[nH]c1=O` [Thymine], inhibition on PvENT1 [2] (setting [5]) was half-maximal at 564 ± 145 µM (IC50).
Turning to `Nc1ncnc2c1ccn2[C@@H]1O[C@H](CO)[C@@H](O)[C@H]1O` [Tubercidin, tubercidin (7-deaza-adenosine)], on PvENT1 [2] (setting [9]), the “[^3H]Adenosine uptake inhibition IC50” value is “failed to inhibit”. In addition, the IC50 on PvENT1 [2] (setting [10]) was more than 20000 µM.
The molecule `O=c1cc[nH]c(=O)[nH]1` [Uracil] came in with a 50% inhibitory concentration (IC50) at PvENT1 [2] (setting [5]) of 3390 ± 1170 µM.
Still for that read-out and setting: the same measure for `O=c1ccn([C@@H]2O[C@H](CO)[C@@H](O)[C@H]2O)c(=O)[nH]1` [Uridine]: 1730 ± 809 µM.
Regarding `O=c1[nH]c(=O)c2[nH]cnc2[nH]1` [Xanthine], the IC50 against PvENT1 [1] (setting [7]) turned out to be 2550 ± 189 µM.
Same read-out and setting: the same measure for `O=c1[nH]c(=O)c2ncn([C@@H]3O[C@H](CO)[C@@H](O)[C@H]3O)c2[nH]1` [Xanthosine]: 4310 ± 2870 µM.

The values above are taken from article PMC4706624 (International Journal for Parasitology: Drugs and Drug …, 2015).
